From ChEMBL document CHEMBL3244254, “Hypolipidemic activity of 5-aryl-3-methylvaleric acid derivatives” (J Med Chem, 1977)

Assays:
[1] = molecular target: T1, 3-hydroxy-3-methylglutaryl-coenzyme A reductase (Rattus norvegicus, UniProt P51639); assay: Inhibition of HMG-coA reductase in CD rat liver microsomal-cytosol fraction assessed as inhibition of nonsaponifiable lipid synthesis using [2-14C]acetate as substrate after 90 mins by scintillation counting analysis
T1 sequence (P51639 whole entry): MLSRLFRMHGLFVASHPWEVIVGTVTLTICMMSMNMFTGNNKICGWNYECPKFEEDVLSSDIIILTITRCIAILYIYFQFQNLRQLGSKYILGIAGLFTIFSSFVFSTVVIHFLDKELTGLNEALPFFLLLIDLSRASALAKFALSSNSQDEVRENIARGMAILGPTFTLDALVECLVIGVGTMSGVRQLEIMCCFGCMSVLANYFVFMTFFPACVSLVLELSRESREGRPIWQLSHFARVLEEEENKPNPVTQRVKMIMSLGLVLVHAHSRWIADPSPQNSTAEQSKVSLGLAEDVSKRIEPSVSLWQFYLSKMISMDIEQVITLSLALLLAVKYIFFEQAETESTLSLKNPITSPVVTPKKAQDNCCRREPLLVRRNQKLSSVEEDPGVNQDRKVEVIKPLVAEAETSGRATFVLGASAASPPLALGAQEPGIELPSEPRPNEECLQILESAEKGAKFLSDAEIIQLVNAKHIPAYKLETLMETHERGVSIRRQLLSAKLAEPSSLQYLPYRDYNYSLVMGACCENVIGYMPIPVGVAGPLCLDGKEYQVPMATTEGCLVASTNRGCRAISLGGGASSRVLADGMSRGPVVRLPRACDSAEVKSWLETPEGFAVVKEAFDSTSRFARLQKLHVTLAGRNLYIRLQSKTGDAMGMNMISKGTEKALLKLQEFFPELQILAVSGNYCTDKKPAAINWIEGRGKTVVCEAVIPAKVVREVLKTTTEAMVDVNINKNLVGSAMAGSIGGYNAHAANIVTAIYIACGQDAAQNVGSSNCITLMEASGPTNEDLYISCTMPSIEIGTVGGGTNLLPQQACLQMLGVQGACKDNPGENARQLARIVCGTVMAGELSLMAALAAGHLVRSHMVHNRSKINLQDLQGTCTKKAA
Procedure, shortened: (§1)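 Male CD rats, 150–200 g, housed singly 5 days on chow with 2% DEAE-cellulose, killed by cervical dislocation. Liver microsomal-cytosol fraction as enzyme source, [2-14C]acetate substrate, 90 min at 37 °C. Compounds added in Me2SO, at least four concentrations, duplicates. Lipid extract counted by scintillation (dpm). Heat-inactivated fraction corrects for nonenzymatic incorporation. Fractions are total lipid, nonsaponifiable lipid and fatty acid. IC50 is molar concentration giving 50% inhibition.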

[2] = test system: Rattus norvegicus; assay: Hypolipidemic activity in intact normal CD rat assessed as reduction in serum cholesterol level at 0.45 mmol/kg/day administered through diet for 5 days measured on day 6; format: functional
Procedure, shortened: (§2)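 Male CD rats, 300–380 g, housed in pairs, 12-h light/dark, free access to food and water. Test agent mixed into ground chow at 0.2%; controls got plain ground chow; 8 rats per group. Body weight and group food intake recorded. Fed 5 days, anesthetized on day 6, blood collected, serum total cholesterol or triglyceride measured. Expressed as % reduction vs concurrent controls, Student's t test p ≤ 0.05.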

[3] = molecular target: T1, 3-hydroxy-3-methylglutaryl-coenzyme A reductase; assay: Inhibition of HMG-coA reductase in CD rat liver microsomal-cytosol fraction assessed as inhibition of total lipid synthesis using [2-14C]acetate as substrate after 90 mins by scintillation counting analysis; procedure, shortened: as §1
[4] = test system: Rattus norvegicus; assay: Hypolipidemic activity in intact normal CD rat assessed as reduction in serum triglyceride level at 0.45 mmol/kg/day administered through diet for 5 days measured on day 6; format: functional; procedure, shortened: as §2
[5] = test system: Rattus norvegicus; assay: Hypolipidemic activity in intact normal CD rat assessed as reduction in serum cholesterol level at 0.38 mmol/kg/day administered through diet for 5 days measured on day 6; format: functional; procedure, shortened: as §2
[6] = test system: Rattus norvegicus; assay: Hypolipidemic activity in intact normal CD rat assessed as reduction in serum triglyceride level at 0.38 mmol/kg/day administered through diet for 5 days measured on day 6; format: functional; procedure, shortened: as §2
[7] = test system: Rattus norvegicus; assay: Hypolipidemic activity in intact normal CD rat assessed as reduction in serum triglyceride level at 0.42 mmol/kg/day administered through diet for 5 days measured on day 6; format: functional; procedure, shortened: as §2
[8] = test system: Rattus norvegicus; assay: Hypolipidemic activity in intact normal CD rat assessed as reduction in serum cholesterol level at 0.42 mmol/kg/day administered through diet for 5 days measured on day 6; format: functional; procedure, shortened: as §2
[9] = test system: Rattus norvegicus; assay: Hypolipidemic activity in intact normal CD rat assessed as reduction in serum triglyceride level at 0.43 mmol/kg/day administered through diet for 5 days measured on day 6; format: functional; procedure, shortened: as §2
[10] = test system: Rattus norvegicus; assay: Hypolipidemic activity in intact normal CD rat assessed as reduction in serum cholesterol level at 0.43 mmol/kg/day administered through diet for 5 days measured on day 6; format: functional; procedure, shortened: as §2
[11] = test system: Rattus norvegicus; assay: Hypolipidemic activity in intact normal CD rat assessed as reduction in serum triglyceride level at 0.40 mmol/kg/day administered through diet for 5 days measured on day 6; format: functional; procedure, shortened: as §2
[12] = test system: Rattus norvegicus; assay: Hypolipidemic activity in intact normal CD rat assessed as reduction in serum cholesterol level at 0.40 mmol/kg/day administered through diet for 5 days measured on day 6; format: functional; procedure, shortened: as §2
[13] = test system: Rattus norvegicus; assay: Hypolipidemic activity in intact normal CD rat assessed as reduction in serum cholesterol level at 0.41 mmol/kg/day administered through diet for 5 days measured on day 6; format: functional; procedure, shortened: as §2
[14] = test system: Rattus norvegicus; assay: Hypolipidemic activity in intact normal CD rat assessed as reduction in serum triglyceride level at 0.41 mmol/kg/day administered through diet for 5 days measured on day 6; format: functional; procedure, shortened: as §2
[15] = test system: Rattus norvegicus; assay: Hypolipidemic activity in intact normal CD rat assessed as reduction in serum triglyceride level at 0.36 mmol/kg/day administered through diet for 5 days measured on day 6; format: functional; procedure, shortened: as §2
[16] = test system: Rattus norvegicus; assay: Hypolipidemic activity in intact normal CD rat assessed as reduction in serum cholesterol level at 0.36 mmol/kg/day administered through diet for 5 days measured on day 6; format: functional; procedure, shortened: as §2
[17] = test system: Rattus norvegicus; assay: Hypolipidemic activity in intact normal CD rat assessed as reduction in serum cholesterol level at 0.51 mmol/kg/day administered through diet for 5 days measured on day 6; format: functional; procedure, shortened: as §2
[18] = test system: Rattus norvegicus; assay: Hypolipidemic activity in intact normal CD rat assessed as reduction in serum triglyceride level at 0.51 mmol/kg/day administered through diet for 5 days measured on day 6; format: functional; procedure, shortened: as §2
[19] = test system: Rattus norvegicus; assay: Hypolipidemic activity in intact normal CD rat assessed as reduction in serum cholesterol level at 0.39 mmol/kg/day administered through diet for 5 days measured on day 6; format: functional; procedure, shortened: as §2
[20] = test system: Rattus norvegicus; assay: Hypolipidemic activity in intact normal CD rat assessed as reduction in serum triglyceride level at 0.39 mmol/kg/day administered through diet for 5 days measured on day 6; format: functional; procedure, shortened: as §2

Row | SMILES | IC50 [1] | IC50 [3] | other results
1 | CC(CCc1ccc(-c2ccccc2)cc1)CC(=O)O (stereo unspecified) | 2 µM | 20 µM | inhibition in vivo at 450 µmol/kg [2]: 16%; inhibition in vivo at 450 µmol/kg [4]: 26%
2 | CC(CC(=O)O)CC(=O)c1ccc(Sc2ccccc2)cc1 (stereo unspecified) | 240 µM | 570 µM | inhibition in vivo at 380 µmol/kg [5]: 16%; inhibition in vivo at 380 µmol/kg [6]: ≥ 36%
3 | CC(CCc1ccc(Oc2ccccc2)cc1)CC(=O)O (stereo unspecified) | 20 µM | 30 µM | inhibition in vivo at 420 µmol/kg [7]: ≥ 36%; inhibition in vivo at 420 µmol/kg [8]: 26%
4 | CC(CC(=O)O)CC(=O)c1ccc(-c2ccccc2)cc1 (stereo unspecified) | 70 µM | 180 µM | inhibition in vivo at 430 µmol/kg [9]: 16%; inhibition in vivo at 430 µmol/kg [10]: 26%
5 | CC(CC(=O)O)CC(=O)c1ccc2sc3ccccc3c2c1 (stereo unspecified) | 160 µM | 310 µM | inhibition in vivo at 380 µmol/kg [5]: 16%; inhibition in vivo at 380 µmol/kg [6]: 26%
6 | CC(CCc1ccc2sc3ccccc3c2c1)CC(=O)O (stereo unspecified) | 70 µM | 190 µM | inhibition in vivo at 430 µmol/kg [9]: ≥ 36%; inhibition in vivo at 430 µmol/kg [10]: 0%
7 | CC(CCc1ccc(Sc2ccccc2)cc1)CC(=O)O (stereo unspecified) | 20 µM | 40 µM | inhibition in vivo at 400 µmol/kg [11]: ≥ 36%; inhibition in vivo at 400 µmol/kg [12]: 26%
8 | CC(CC(=O)O)CC(=O)c1ccc2oc3ccccc3c2c1 (stereo unspecified) | 110 µM | 260 µM | inhibition in vivo at 410 µmol/kg [13]: 0%; inhibition in vivo at 410 µmol/kg [14]: 26%
9 | CC(CCc1ccc(S(=O)(=O)c2ccccc2)cc1)CC(=O)O (stereo unspecified) | 40 µM | 70 µM | inhibition in vivo at 360 µmol/kg [15]: 60%; inhibition in vivo at 360 µmol/kg [16]: 45%
10 | CC(CCc1ccc2oc3ccccc3c2c1)CC(=O)O (stereo unspecified) | 360 µM | 810 µM | inhibition in vivo at 430 µmol/kg [9]: ≥ 36%; inhibition in vivo at 430 µmol/kg [10]: 26%
11 | CC(C)(Oc1ccc(Cl)cc1)C(=O)O | 860 µM | 630 µM | inhibition in vivo at 510 µmol/kg [17]: 26%; inhibition in vivo at 510 µmol/kg [18]: 26%
12 | CC(CC(=O)O)CC(=O)c1ccc2c(c1)CCc1ccccc1-2 (stereo unspecified) | 30 µM | 60 µM | inhibition in vivo at 390 µmol/kg [19]: 0%; inhibition in vivo at 390 µmol/kg [20]: ≥ 36%
13 | CC(CC(=O)O)CC(=O)c1ccc(Oc2ccccc2)cc1 (stereo unspecified) | 290 µM | 850 µM | inhibition in vivo at 400 µmol/kg [11]: ≥ 36%; inhibition in vivo at 400 µmol/kg [12]: 16%
14 | CC(CCc1ccc2c(c1)-c1ccccc1S2(=O)=O)CC(=O)O (stereo unspecified) | 80 µM | 50 µM | inhibition in vivo at 360 µmol/kg [15]: ≥ 36%; inhibition in vivo at 360 µmol/kg [16]: 16%
